Test results from ChEMBL document CHEMBL1127651, “Molecular requirements for the inhibition of the tetracycline antiport protein and the effect of potent inhibitors on the growth of tetracycline-resistant bacteria” (J Med Chem, 1994).
pIC50: −log10 of the molar value. ≈ marks a conversion by molar mass, not a printed value. Calls of active or inactive are those of the source. The calls are words filed in the database; no cut-off is given here.

Assays:
Escherichia coli [1] = assay: (§1) Inhibitory activity against tetracycline uptake in everted membrane vesicles derived from Tc-resistant Escherichia coli bearing class B tetracycline resistance efflux protein (Tet); assay type: functional
Outline: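 Everted inner membrane vesicles from E. coli D1-209 carrying plasmid R222 (class B Tc determinant on Tn10), energized with Li lactate; test compound added together with [³H]Tc. Accumulated [³H]Tc read at 2.5 min after energization, compared with uptake without analogue; CCCP-deenergized vesicles served as the negative control. IC50 = concentration giving 50% inhibition of uptake. Separately screened for disruption of the pH gradient by acridine orange fluorescence in vesicles from isogenic Tc-susceptible cells.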

Escherichia coli [2] = assay: Minimum inhibitory activity against tetracycline-susceptible Escherichia coli strain D31m4 (Tet B on plasmid pHCMI); assay type: functional; settings: in the assay text read “tetracycline-resistant” for “tetracycline-susceptible”
Outline: (§2)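 Inoculum about 10⁶ cfu/mL into two-fold dilutions from 200 to 0.030 µg/mL, made from a 10 mg/mL stock in H₂O or 1:1 H₂O/MeOH. Incubated 18–20 h at 37 °C; MIC = amount inhibiting growth.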

Escherichia coli [3] = assay: Minimum inhibitory activity against tetracycline-susceptible Escherichia coli strain ML308-225 (Tet B on plasmid R222) in combination with doxycycline; no effect; assay type: functional, organism-based
Enterococcus faecalis [4] = assay: Minimum inhibitory activity against tetracycline-susceptible Enterococcus faecalis strain ATCC 9790 (Tet L on plasmid MV158); assay type: functional; settings: in the assay text read “tetracycline-resistant” for “tetracycline-susceptible”; outline: as §2
Staphylococcus aureus [5] = assay: Minimum inhibitory activity against tetracycline-susceptible Staphylococcus aureus strain RN450; assay type: functional
Outline: (§3)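 Broth dilution MIC in Luria broth. Two-fold dilutions from a 10 mg/mL stock in H₂O or 1:1 H₂O/MeOH, test range 200–0.030 µg/mL, incubated 18–20 h at 37 °C. MIC = lowest amount inhibiting growth.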

Escherichia coli [6] = assay: Minimum inhibitory activity against tetracycline-susceptible Escherichia coli strain ML308-225; assay type: functional; outline: as §3
Escherichia coli [7] = assay: Minimum inhibitory activity against tetracycline-susceptible Escherichia coli strain ML308-225 (Tet A on plasmid pIP15); assay type: functional; outline: as §2
Escherichia coli [8] = assay: Minimum inhibitory activity against tetracycline-susceptible Escherichia coli strain ML308-225 (Tet B on plasmid R222); assay type: functional; outline: as §2
Enterococcus faecalis [9] = assay: Minimum inhibitory activity against tetracycline-susceptible Enterococcus faecalis strain ATCC 9790; assay type: functional; outline: as §3
Escherichia coli [10] = assay: Minimum inhibitory activity against tetracycline-susceptible Escherichia coli strain D31m4; assay type: functional; outline: as §3
Staphylococcus aureus [11] = assay: Minimum inhibitory activity against tetracycline-susceptible Staphylococcus aureus strain RN450 (Tet K on plasmid pT181); assay type: functional; outline: as §2
Escherichia coli [12] = assay: Growth inhibitory activity against tetracycline-resistant ML308-225 bacterial strain of Escherichia coli; assay type: functional, organism-based
Outline: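 MIC by two-fold broth dilution in Luria broth from a 10 mg/mL stock, test range 200 to 0.030 µg/mL. Compounds dissolved in H2O or 1:1 H2O/MeOH. Inoculum about 10⁶ cfu/mL. Incubated 18–20 h at 37 °C. MIC taken as the lowest amount that inhibited growth.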

Escherichia coli [13] = assay: as §1; assay type: functional; remark: listed apart in the source
Outline: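 Everted inner-membrane vesicles from E. coli D1-209 carrying plasmid R222 (class B Tet on Tn10). Vesicles energized with Li lactate and given [³H]Tc together with the analogue. Accumulation read at 2.5 min against uptake without analogue. CCCP-deenergized vesicles served as negative control. IC50 is the concentration giving 50% inhibition of [³H]Tc uptake.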

Escherichia coli [14] = assay: Minimum inhibitory activity against tetracycline-susceptible Escherichia coli strain ML308-225 (Tet B on plasmid R222) in combination with doxycycline; No effect; assay type: functional, organism-based

## COC(C(=O)[C@@H](O)C(C)O)C1Cc2cc3cc(O)c(C)c(O)c3c(O)c2C(=O)C1O (stereo partly specified)
Escherichia coli [1]
  pIC50: < 4.00

## CC(=O)Oc1cccc2c1C(=O)C1=C(O)[C@]3(OC(C)=O)C(O)=C(C(N)=O)C(=O)[C@@H](N(C)C)C3CC1[C@]2(C)O (stereo partly specified)
Escherichia coli [1]
  pIC50: < 4.12

## CN(C)[C@@H]1C(=O)C(C(N)=O)=C(O)[C@@]2(O)C(O)=C3C(=O)c4c(O)cccc4[C@H](CSCCC(=O)O)C3CC12 (stereo partly specified)
Escherichia coli [2]
  MIC: > 50 µg/mL
Escherichia coli [3]
  MIC: inactive
Enterococcus faecalis [4]
  MIC: 3.12 µg/mL (≈ 5.86 µM)
Staphylococcus aureus [5]
  MIC: 2.5 µg/mL (≈ 4.69 µM)
Escherichia coli [6]
  MIC: > 40 µg/mL
Escherichia coli [7]
  MIC: > 50 µg/mL
Escherichia coli [8]
  MIC: > 50 µg/mL
Enterococcus faecalis [9]
  MIC: 10 µg/mL (≈ 18.8 µM)
Escherichia coli [10]
  MIC: 20 µg/mL (≈ 37.6 µM)
Staphylococcus aureus [11]
  MIC: 12.5 µg/mL (≈ 23.5 µM)

## COc1cc(O)c2c(c1)C(=O)c1cc3c(c(O)c1C2=O)C(OC1OC(C)C(O)C(O)C1OC)C(OC)C(C)(O)C3=O (stereo unspecified)
Escherichia coli [1]
  pIC50: < 4.12

## COc1ccc(Cl)c2c1C(=O)CC(CC(=O)O)S2 (stereo unspecified)
Escherichia coli [1]
  pIC50: < 3.82

## CC1CC(=O)C2=C(O)c3c(O)ccc(O)c3CC2C1 (stereo unspecified)
Escherichia coli [1]
  pIC50: < 3.89

## COc1cccc2c1C(=O)c1c(O)c3c(c(O)c1C2=O)C[C@@](O)(C(=O)CO)C[C@@H]3O[C@H]1C[C@H](N)[C@H](O)[C@H](C)O1 [DOXORUBICIN]
Escherichia coli [1]
  pIC50: < 4.12

## CN(C)c1ccc2c(c1O)C(=O)C1=C(O)[C@]3(O)C(O)=C(C(N)=O)C(=O)[C@@H](N(C)C)C3CC1C2 (stereo partly specified)
Escherichia coli [1]
  pIC50: 4.81

## COC(=O)C12Oc3ccc(-c4ccc5c(c4O)C(O)=C4C(=O)CC(C)C(O)C4(C(=O)OC)O5)c(O)c3C(O)=C1C(=O)CC(C)C2O (stereo unspecified)
Escherichia coli [1]
  pIC50: < 4.12

## COC(C(=O)[C@@H](O)[C@@H](C)O)C1Cc2cc3cc(O)cc(O)c3c(O)c2C(=O)C1O (stereo partly specified)
Escherichia coli [1]
  pIC50: < 4.00

## CC(=O)OC1=CC[C@H]2CC3C(=C(O)c4c(O)cccc4C3O[Si](C)(C)C(C)(C)C)C(=O)[C@H]2C1 (stereo partly specified)
Escherichia coli [1]
  pIC50: < 3.82

## C=C1c2cccc(O)c2C(=O)C2(Cl)C(=O)[C@]3(O)C(O)=C(C(N)=O)C(=O)[C@@H](N(C)C)C3CC12 (stereo partly specified)
Escherichia coli [1]
  pIC50: < 4.12

## O=CCC1CC(=O)c2c(O)ccc(Cl)c2S1 (stereo unspecified)
Escherichia coli [1]
  pIC50: < 4.12

## C[C@H]1c2cccc(O)c2C(=O)C2=C(O)[C@]3(O)C(=O)C(C(N)=O)=C(O)[C@@H](N(C)C)[C@@H]3[C@@H](O)[C@@H]21.O [DOXYCYCLINE]
Escherichia coli [12]
  pIC50: 5.04
Escherichia coli [2]
  MIC: 12.5 µg/mL
Enterococcus faecalis [4]
  MIC: 6.25 µg/mL
Staphylococcus aureus [5]
  MIC: 0.25 µg/mL
Escherichia coli [7]
  MIC: 50 µg/mL
Escherichia coli [13]
  MIC: 0.5 µg/mL
Escherichia coli [8]
  MIC: > 50 µg/mL
Enterococcus faecalis [9]
  MIC: 0.25 µg/mL
Escherichia coli [10]
  MIC: 0.5 µg/mL
Staphylococcus aureus [11]
  MIC: 12.5 µg/mL
Escherichia coli [1]
  pIC50: < 4.12

## O=C(O)CC1CC(=O)c2c(O)ccc(Cl)c2S1 (stereo unspecified)
Escherichia coli [1]
  pIC50: < 3.82

## CN(C)[C@@H]1C(=O)C(C(N)=O)=C(O)[C@@]2(O)C(O)=C3C(=O)c4c(ccc([N+](=O)[O-])c4O)CC3CC12 (stereo partly specified)
Escherichia coli [1]
  pIC50: 4.91

## CN(C)[C@@H]1C(=O)C(C(N)=O)=C(O)[C@@]2(O)C(=O)C3(F)C(=O)c4c(O)cccc4CC3CC12 (stereo partly specified)
Escherichia coli [1]
  pIC50: < 4.12

## CC(=O)OC1=C(Sc2ccccc2)C[C@H]2Cc3cc4cccc(O)c4c(O)c3C(=O)[C@H]2C1
Escherichia coli [1]
  pIC50: < 3.82

## COC(=O)c1c(O)cccc1CC1CC(=O)[C@@]2(O)C(O)=C(C(N)=O)C(=O)[C@@H](N(C)C)C2C1 (stereo partly specified)
Escherichia coli [1]
  pIC50: < 4.12

## CN(C)[C@@H]1C(=O)C(C(N)=O)=C(O)[C@@]2(O)C(O)=C3C(=O)c4c(O)cccc4[C@H](C[S+]([O-])c4ccccc4)C3CC12 (stereo partly specified)
Escherichia coli [1]
  pIC50: 6.15

## CN(C)[C@@H]1C(=O)C(C(N)=O)=C(O)[C@@]2(O)C(=O)C3C(=O)c4c(O)ccc(Cl)c4[C@@](C)(O)C3CC12 (stereo partly specified)
Escherichia coli [1]
  pIC50: < 4.12

## CN(C)[C@@H]1C(=O)C(C(N)=O)=C(O)[C@@]2(O)C(O)=C3C(=O)c4c(O)cccc4SC3CC12 (stereo partly specified)
Escherichia coli [1]
  pIC50: 5.34

## CC(=O)SC[C@H]1c2cccc(O)c2C(=O)C2=C(O)[C@]3(O)C(O)=C(C(N)=O)C(=O)[C@@H](N(C)C)C3[C@@H](O)C21 (stereo partly specified)
Escherichia coli [1]
  pIC50: 5.34

## CCCSC[C@H]1c2cccc(O)c2C(=O)C2=C(O)[C@]3(O)C(O)=C(C(N)=O)C(=O)[C@@H](N(C)C)C3[C@@H](O)C21 (stereo partly specified)
Escherichia coli [2]
  MIC: 12.5 µg/mL (≈ 24.1 µM)
Escherichia coli [14]
  MIC: inactive
Enterococcus faecalis [4]
  MIC: 1.56 µg/mL (≈ 3.01 µM)
Staphylococcus aureus [5]
  MIC: 0.6 µg/mL (≈ 1.16 µM)
Escherichia coli [6]
  MIC: 40 µg/mL (≈ 77.1 µM)
Escherichia coli [7]
  MIC: > 50 µg/mL
Escherichia coli [8]
  MIC: > 50 µg/mL
Enterococcus faecalis [9]
  MIC: 1.25 µg/mL (≈ 2.41 µM)
Escherichia coli [10]
  MIC: 10 µg/mL (≈ 19.3 µM)
Staphylococcus aureus [11]
  MIC: 12.5 µg/mL (≈ 24.1 µM)

## COc1cc(O)c2c(c1)C(=O)c1cc3c(c(O)c1C2=O)C(OC1OC(C)C(OC)C(O)C1OC)C(OC)C(C)(O)C3=O (stereo unspecified)
Escherichia coli [1]
  pIC50: < 4.12

## CN(C)[C@@H]1C(=O)C(C(N)=O)=C(O)[C@@]2(O)C(O)=C3C(=O)c4c(O)cccc4[C@H](CSCCCCl)C3[C@H](O)C12 (stereo partly specified)
Escherichia coli [2]
  MIC: 6.25 µg/mL (≈ 11.3 µM)
Escherichia coli [14]
  MIC: inactive
Enterococcus faecalis [4]
  MIC: 1.56 µg/mL (≈ 2.82 µM)
Staphylococcus aureus [5]
  MIC: 0.6 µg/mL (≈ 1.08 µM)
Escherichia coli [6]
  MIC: 10 µg/mL (≈ 18.1 µM)
Escherichia coli [7]
  MIC: 50 µg/mL (≈ 90.4 µM)
Escherichia coli [8]
  MIC: > 50 µg/mL
Enterococcus faecalis [9]
  MIC: 0.6 µg/mL (≈ 1.08 µM)
Escherichia coli [10]
  MIC: 2.5 µg/mL (≈ 4.52 µM)
Staphylococcus aureus [11]
  MIC: 6.25 µg/mL (≈ 11.3 µM)
Escherichia coli [1]
  pIC50: 6.22

## CC(=O)C1CCC2C(=O)C3=C(O)c4c(O)ccc(O)c4CC3CC2C1 (stereo unspecified)
Escherichia coli [1]
  pIC50: < 4.12

## O=CCC1CC(=O)c2c(O)cccc2S1 (stereo unspecified)
Escherichia coli [1]
  pIC50: < 4.12

## CN(C)[C@@H]1C(=O)C(C(N)=O)=C(O)[C@@]2(O)C(O)=C3C(=O)c4c(O)cccc4[C@H](CS)C3[C@H](O)C12 (stereo partly specified)
Escherichia coli [1]
  pIC50: 5.34

## O=C1c2ccc(O)c(O)c2C(=O)c2c(O)ccc(O)c21 [QUINALIZARIN]
Escherichia coli [1]
  pIC50: < 3.82

## CN(C)c1ccc(O)c2c1CC1CC3[C@H](N(C)C)C(=O)C(C(N)=O)=C(O)[C@@]3(O)C(O)=C1C2=O (stereo partly specified)
Escherichia coli [1]
  pIC50: 5.64

## Cc1cc(O)c2c(c1O)C(=O)c1cc(O)cc(O)c1C2=O [CATENARIN]
Escherichia coli [1]
  pIC50: < 3.82

## COc1cc(O)c2c(c1Cl)CC1CC3[C@H](N(C)C)C(=O)C(C(N)=O)=C(O)[C@@]3(O)C(O)=C1C2=O (stereo partly specified)
Escherichia coli [1]
  pIC50: 4.71
